In ChEMBL document CHEMBL4002631, “Synthesis, antimycobacterial and cytotoxic activity of α,β-unsaturated amides and 2,4-disubstituted oxazoline derivatives” (Bioorg Med Chem Lett, 2017) one finds MIC and Activity data, which are given here for 16 molecules.

The structures appear in SMILES notation. In brackets after ≈: the same amount, converted by molar mass.

In series [1] the test system is Mycobacterium tuberculosis. Briefly: Antimycobacterial activity against isoniazid/rifampicin/ethambutol-sensitive Mycobacterium tuberculosis H37Rv after 4 days by Alamar blue assay. Type of series: functional. The settings on record: 96 h. In outline: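 Microplate Alamar blue assay against M. tuberculosis H37Rv (sensitive to isoniazid, rifampicin and ethambutol) and a clinical isolate resistant to all three drugs. Compounds were tested at 256, 128, 64, 32, 16, 8, 4, 2 and 1 µg/mL. Isoniazid, rifampicin, ethambutol and ofloxacin controls were run under the same conditions. MIC is given in µg/mL and converted to µM.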
On the technique in general: Resazurin is reduced to fluorescent resorufin, in cell work by metabolically active cells.

Series [2] concerns Liver. Kind of series: Toxicity in Sprague-Dawley rat liver assessed as histological damage at 5 to 30 ug/ml after 24 hrs by hematoxylin and eosin staining-based bright field microscopic method. Type of series: tissue-based. In outline:
(§1)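 Ex-vivo 3D assay using precision-cut rat liver slices. Slices were cultured for 24 h at 5, 15 and 30 µg/mL, with compound dissolved in DMSO. Controls were medium alone and 0.5% DMSO (negative), with isoniazid as the reference. Read-out was histopathology of H&E-stained sections under bright-field light microscopy (40x), scoring hepatic cords, portal triads, central veins, inflammatory infiltrate and necrosis.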

For series [3], the system named is Liver. Briefly: Toxicity in Sprague-Dawley rat liver assessed as presence of periportal inflammatory infiltrate at 5 to 30 ug/ml after 24 hrs by hematoxylin and eosin staining-based bright field microscopic method. Type of series: tissue-based. In outline:
as §1

The subject of series [4] is Liver. Briefly: Toxicity in Sprague-Dawley rat liver assessed as centrilobular necrosis at 5 to 30 ug/ml after 24 hrs by hematoxylin and eosin staining-based bright field microscopic method. Type of series: tissue-based. An outline of the steps: as §1

Turning to `C(=C\c1ccccc1)/C1=N[C@@H](Cc2ccccc2)CO1`, the lowest concentration to inhibit growth in series [1] (MIC) was 60.8 µM (≈ 16 µg/mL).

For the molecule `C(=C\c1cccs1)/C1=N[C@@H](Cc2ccccc2)CO1`, the MIC in series [1] was determined as 29.7 µM (≈ 8 µg/mL).

For `O=C(/C=C/c1ccc(OCc2ccccc2)cc1)N[C@H](CO)Cc1ccccc1`, the MIC in series [1] came out at 41.2 µM (≈ 16 µg/mL).

In turn, `COc1ccc(/C=C/C2=N[C@@H](Cc3ccccc3)CO2)cc1` came in with an MIC in series [1] of 13.6 µM (≈ 3.99 µg/mL). In addition, the Activity result in the series with Liver [2] is listed as “Non-Toxic”.

`COc1ccc(/C=C/C(=O)N[C@H](CO)Cc2ccccc2)cc1`: in series [1], the MIC is 25.6 µM (≈ 7.97 µg/mL).

In turn, `O=C(/C=C/c1cccs1)N[C@H](CO)Cc1ccccc1` had an MIC in series [1] of 55.6 µM (≈ 16 µg/mL).

In series [1], `O=C(/C=C/c1ccccc1)N[C@H](CO)Cc1ccccc1` came in with an MIC of 56.8 µM (≈ 16 µg/mL).

In series [1], `Fc1ccc(/C=C/C2=N[C@@H](Cc3ccccc3)CO2)cc1` returned an MIC of 14.2 µM (≈ 3.99 µg/mL).

In series [1], `Clc1ccc(/C=C/C2=N[C@@H](Cc3ccccc3)CO2)cc1` returned a minimum inhibitory concentration (MIC) of 26.9 µM (≈ 8.01 µg/mL).

`C(=C\c1ccc(OCc2ccccc2)cc1)/C1=N[C@@H](Cc2ccccc2)CO1`: the MIC in series [1] was 10.8 µM (≈ 3.99 µg/mL).

In series [1], `O=C(/C=C/c1ccc(Cl)cc1)N[C@H](CO)Cc1ccccc1` came in with an MIC of 25.3 µM (≈ 7.99 µg/mL).

Turning to `O=C(/C=C/c1ccc(F)cc1)N[C@H](CO)Cc1ccccc1`, inhibition of growth in series [1] (MIC) required 26.7 µM (≈ 7.99 µg/mL).

In the case of `CC[C@@H](CO)NCCN[C@@H](CC)CO` [ETHAMBUTOL], the MIC in series [1] is 39.1 µM (≈ 7.99 µg/mL).

As to `NNC(=O)c1ccncc1` [ISONIAZID], in series [1], the MIC was < 7.2 µM. Besides, the Activity result in the series with Liver [3] and with Liver [4] was “Toxic” throughout.

Regarding `CC1COc2c(N3CCN(C)CC3)c(F)cc3c(=O)c(C(=O)O)cn1c23` (centres undefined) [OFLOXACIN], the MIC in series [1] was < 2.7 µM.

On to `CO[C@H]1/C=C/O[C@@]2(C)Oc3c(C)c(O)c4c(O)c(c(/C=N/N5CCN(C)CC5)c(O)c4c3C2=O)NC(=O)/C(C)=C\C=C\[C@H](C)[C@H](O)[C@@H](C)[C@@H](O)[C@@H](C)[C@H](OC(C)=O)[C@@H]1C` [RIFAMPIN], for which the MIC in series [1] was determined as 4.8 µM (≈ 3.95 µg/mL).

As a reminder, the MIC is the lowest concentration that inhibits growth of the organism. Higher therefore signals a less susceptible organism.
